Bioassay records (PubChem BioAssay)
Shown are actives, neighbours in structure and some others; about 2.9% of the full set was active somewhere.
TCR-CD3 inh – human TCR-CD3 binding inhibition | 0.37% of 360,000 active | TAMRA-labeled TCR probe fluorescence, biochemical | inhibition, % at 9.4 µM;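 also: recombinant mutant TCR 2C K166C tagged with TAMRA read by polarization; 0% = receptor in buffer alone and 100% = receptor with positive control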
PAD4 FP inh – blocks human protein arginine deiminase 4 | inhibition, % at 6.36 µM | Q9UM07 | recombinant PAD4, RCA probe fluorescence polarization | 0.41% of 330,000 active | AID 485272;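 active = percent inhibition above a cutoff equal to the mean of all tested compounds plus 3 SD, cut at about 15% in these data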;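 also: 0% = PAD4 with RCA probe and DMSO and 100% = probe without PAD4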
Target sequence (Q9UM07 whole entry, looked up): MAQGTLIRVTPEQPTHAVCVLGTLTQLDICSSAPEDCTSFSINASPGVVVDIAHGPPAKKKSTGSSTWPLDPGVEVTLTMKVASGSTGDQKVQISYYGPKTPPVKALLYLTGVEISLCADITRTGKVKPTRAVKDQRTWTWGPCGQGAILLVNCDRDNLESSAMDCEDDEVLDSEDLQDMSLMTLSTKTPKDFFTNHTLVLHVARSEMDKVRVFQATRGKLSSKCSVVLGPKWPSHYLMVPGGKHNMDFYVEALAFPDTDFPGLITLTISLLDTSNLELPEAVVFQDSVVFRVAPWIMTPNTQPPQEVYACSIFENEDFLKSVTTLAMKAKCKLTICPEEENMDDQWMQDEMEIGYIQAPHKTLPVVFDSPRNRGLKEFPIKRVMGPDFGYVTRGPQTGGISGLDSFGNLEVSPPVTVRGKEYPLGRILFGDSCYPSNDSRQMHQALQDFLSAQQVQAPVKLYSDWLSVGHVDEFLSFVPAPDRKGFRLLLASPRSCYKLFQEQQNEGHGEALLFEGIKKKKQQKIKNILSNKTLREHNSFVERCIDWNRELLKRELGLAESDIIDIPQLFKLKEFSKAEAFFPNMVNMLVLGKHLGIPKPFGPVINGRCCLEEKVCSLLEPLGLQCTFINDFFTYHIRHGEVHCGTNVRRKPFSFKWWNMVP
SIAE inh – human SIAE inhibition, primary screen; SIAE FP-Rh probe binding, fluorescence polarization; inhibition, % at 9.66 µM; 0.69% of 370,000 active;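 active = inhibition above a cutoff: mean of compounds within the control limits plus 3 SD of those, cut at about 17% in these data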;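 also: 0% = plate median of compound wells and 100% = probe without SIAE protein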
HTRA1 inhibitor – blocks human HTRA1 serine peptidase; recombinant HTRA1, FP-rhodamine activity-based probe, fluorescence polarization; 0.5% of 340,000 active; inhibition, % at 5.96 µM; Q92743; in the data active = inhibition above about 36%;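 also: 0% = enzyme with DMSO and 100% = wells lacking enzyme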
mABHD4 FP – ABHD4 (mouse) inhibition, primary FP screen | purified mABHD4, FP-Rh probe fluorescence polarization | Q8VD66 | inhibition, % at 8.92 µM | AID 720543 | 0.54% of 370,000 active;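 active = inhibition exceeding the mean over every tested compound plus 3 SD, cut at about 30% in these data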;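 also: 0% = plate median of compound wells and 100% = S159A mutant with DMSO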
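Assay system: wild-type mouse ABHD4 protein; compound: single nominal dose of 8.92 µM, 0.89% DMSO final; schedule: 45 min + 60 min at 25 °C; measured by: FP readout, ex 525 nm / em 598 nm; evaluation: % inhibition of FP-Rh probe binding versus controls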
PRMT1 inh – PRMT1 (human) inhibition, primary screen; Q99873; recombinant PRMT1, activity-based probe fluorescence polarization; inhibition, % at 2.79 µM; 1.3% of 370,000 active; AID 652257;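 active = inhibition above about 21% made by adding two undisclosed values, limit read from the data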
PAD4 confirm – confirmation of human PAD4 inhibitors | shares compounds with PAD4 FP inh | recombinant PAD4, RCA probe fluorescence polarization | 28% of 1,200 active | inhibition, % at 6.36 µM;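 active = mean inhibition across replicates above the hit cutoff set by the earlier primary screen, cut at about 15% in these data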;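 also: inhibitors block active-site labeling by the probe so polarization falls; 0% = PAD4 with probe and DMSO and 100% = probe without PAD4 enzyme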
HTRA1 conf – confirmation of human HTRA1 inhibitors. shares compounds with HTRA1 inhibitor. recombinant HTRA1, FP-rhodamine activity-based probe, fluorescence polarization. inhibition, % at 5.96 µM. 66% of 1,600 active. AID 540248;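 active = mean inhibition over three repeats above a set limit taken from the earlier primary screen, cut at about 37% in these data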;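 also: 0% = HTRA1 with DMSO and 100% = wells lacking HTRA1; inhibitors block probe binding so polarization drops and inhibition rises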
BSA probe FL – interferes with TAMRA-BSA probe, flagging TCR-CD3 hits | shares compounds with TCR-CD3 inh | TAMRA-labeled BSA probe fluorescence counterscreen | inhibition, % at 9.4 µM | 10% of 1,200 active | AID 652035; in the data active = inhibition above about 23%;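 also: 0% = buffer low control and 100% = reference high control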
TCR-CD3 inh conf – confirmation of human TCR-CD3 interaction inhibitors | shares compounds with TCR-CD3 inh | TAMRA-labeled TCR probe fluorescence binding assay | inhibition, % at 9.4 µM | 48% of 1,200 active | AID 652036
mABHD4 conf – ABHD4 (mouse) inhibition, FP confirmation; purified mABHD4, FP-Rh probe fluorescence polarization; inhibition, % at 8.92 µM; AID 720658; shares compounds with mABHD4 FP; 55% of 1,800 active;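 active = mean inhibition across replicates above the hit cutoff set in the primary screen, cut at about 30% in these data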;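 also: 0% = wild-type ABHD4 with DMSO and 100% = catalytically dead S159A mutant with DMSO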
The depositor's hits bear a star; nt = not tested or not shown; + = active, no number; ! = repeats disagree. Rule as the data show it, unless noted: active = inhibition above about 19%; inactive = the rest.

SMILES	TCR-CD3 inh	PAD4 FP inh	SIAE inh	HTRA1 inhibitor	mABHD4 FP	PRMT1 inh	PAD4 confirm	mABHD4 conf	others
Cc1cc(C)cc(C(=O)OCCN(C)C2CN(Cc3cn(Cc4ccccc4F)nn3)S(=O)(=O)C2)c1 (stereo not given)	nt	nt	-4.6	nt	2.4	-2.3	nt	nt
COc1ccc2ccccc2c1/C=N/Nc1cccc(C(=O)O)c1	13.6	21.1*	14.9	5.7	37.4*	12.4	1.5	32.5*
O=C1C=C(Nc2ccccc2O)c2ccccc2C1=O	3.1	64.6*	5.8	26.1	47.7*	12.2	31.2*	-5.2
Cc1ccc(S(=O)(=O)Nc2cc(Cl)c(O)c3ncccc23)cc1	-7.3	36.3*	16.9	70.4*	48.5*	14.5	6.9	56.9*	HTRA1 conf=54.5*
CCC(NC(=O)Nc1ccc(O)cc1)(C(F)(F)F)C(F)(F)F	28.4*	46.2*	11.9	28.3	61.9*	17.0	12.6	27.8	BSA probe FL=3.9;TCR-CD3 inh conf=1.7
Cc1nc2ccccn2c1-c1csc(NCc2ccco2)n1	-3.7	-8.1	8.2	6.4	10.8	1.3	nt	nt
CCOc1ccc(N=c2scc(-c3ccccc3)n2CCO)cc1	3.2	1.6	4.2	-0.6	13.5	13.4	nt	nt
O=C(O)CSc1cc(NS(=O)(=O)c2ccc(Br)cc2)c2ccccc2c1O	-4.8	31.0*	12.6	45.5*	48.7*	56.8*	-1.7	49.3*	HTRA1 conf=18.0
O=C(Nc1ccccc1Cl)c1ccccc1	1.8	-2.3	-5.2	3.5	-1.8	1.1	nt	nt
CCOc1ccc(-n2c(SCC(=O)Nc3ccc4c(c3)OCCO4)nnc2-c2ccncc2)cc1	nt	nt	-1.8	nt	-2.5	-4.6	nt	nt
Oc1ccc(NC(=S)Nc2ccccc2)cc1	8.3	21.5*!	7.6	5.4	42.4*	7.8	1.6	-7.1
COc1ccc2noc3c2c1C(=O)c1ccccc1-3	22.3*	142.6*	17.5*	62.8*	54.1*	157.4*	144.1*	29.3	HTRA1 conf=45.1*;BSA probe FL=44.1*;TCR-CD3 inh conf=28.6*
CC1=NN(c2ccccc2)C(=O)C1=Cc1ccccc1	2.2	nt	4.7	0.9	2.8	-0.4	nt	nt
NC(=S)NNc1cccc2cccnc12	19.1*	29.4*	5.9	46.4*	32.4*	21.0	5.0	52.2*	HTRA1 conf=26.8;BSA probe FL=-5.2;TCR-CD3 inh conf=3.3
Cc1cc(-c2ccccc2)nc(N/N=C/c2ccccc2)n1	3.0	-4.8	-2.3	-5.0	1.4	-0.9	nt	nt
CCC(C)NC(=O)C1CCCN(S(=O)(=O)c2ccc3c(c2)CC(C)N3C(=O)C2CC2)C1 (stereo not given)	7.6	3.1	8.7	2.5	-0.9	-3.0	nt	nt
O=C(c1ccccc1)N1CC[C@H]2[C@H](CCCN2Cc2ccccc2)C1	nt	nt	1.4	nt	3.0	2.3	nt	nt
N#C/C(=C\c1cccnc1)C(=O)Nc1ccc(O)cc1F	-18.8	17.9*	10.7	22.6	67.3*	2.7	6.5	10.8
CN(C)c1nc2c(N)ncnc2n1C1OC(CO)C(O)C1O (stereo not given)	5.4	nt	6.4	0.4	-6.0	-3.4	nt	nt
COc1ccc(OC)c(NC(=O)Nc2ccc(O)c3ccccc23)c1	-7.5	23.2*	10.1	16.7	33.0*	15.2	1.0	40.8*
CN(Cc1ccccc1)S(=O)(=O)c1cccc(C(=O)OCC2CCCCC2)c1	nt	nt	3.6	nt	-5.7	3.0	nt	nt
CCC(=Nc1ccc(N)cc1)C1=C(O)C(C(=O)OC)C(C)(C)CC1=O (stereo not given)	68.0*	73.5*	24.8*	53.2*	82.0*	11.0	6.9	22.9	HTRA1 conf=1.4;BSA probe FL=12.1;TCR-CD3 inh conf=9.2
Cc1cc(OCC(C)CN2CCC(C(O)(c3ccccc3)c3ccccc3)CC2)ccc1Br (stereo not given)	nt	nt	-4.5	nt	18.1	1.0	nt	nt
CCCn1nc([N+](=O)[O-])c(C(C#N)c2nc3ccccc3s2)c(Cl)c1=O (stereo not given)	-1.5	19.1*	7.3	76.4*	77.9*	28.1*	22.7*	98.1*	HTRA1 conf=72.2*
CC1(C)Cc2c(c(-c3ccco3)[nH]c(=O)c2C#N)CS1	15.1	26.2*	10.3	8.0	30.0*	74.3*	4.7	5.0
SMILES	TCR-CD3 inh	PAD4 FP inh	SIAE inh	HTRA1 inhibitor	mABHD4 FP	PRMT1 inh	PAD4 confirm	mABHD4 conf	others
Cc1ccccc1CSc1nnnn1-c1ccc(C(N)=O)cc1	-15.6	-0.2	2.9	2.1	-6.1	-4.5	nt	nt
Cc1ccccc1NC1=C/C(=N\S(=O)(=O)c2ccc(C(=O)O)cc2)c2ccccc2C1=O	4.2	71.0*	3.7	26.2	63.3*	6.1	58.2*	65.3*
Cc1csc(=O)n1CC(=O)OCC(=O)NCc1ccc(F)cc1	4.2	-3.3	-2.9	0.9	-3.8	2.9	nt	nt
O=C(Nc1ccc(N2CCOCC2)c(S(=O)(=O)Nc2ccccc2Cl)c1)c1ccccc1	-3.9	-1.7	-37.8	-62.9	-25.1	3.0	nt	nt
Oc1ccccc1CNc1cccc2cccnc12	-8.4	34.8*	15.0	39.5*	46.6*	9.1	-3.6	-10.7	HTRA1 conf=4.6
CC(C)[C@@H]1NC(=O)[C@H]2C[C@@]3(c4ccccc4)c4ccccc4N[C@H]3N2C1=O	nt	nt	3.8	nt	-0.8	-4.2	nt	nt
Cc1ccccc1NC(=O)O[C@H]1CC[C@@]23CCCN2C(=O)CCC[C@H]3[C@H]1C	nt	nt	12.0	nt	-1.2	1.3	nt	nt
CC1SC(=S)N(c2ccc(N(C)C)cc2)C1=O (stereo not given)	0.8	15.1*	10.1	28.7	33.3*	9.1	3.3	24.7
Cc1[nH]n(-c2ccccc2)c(=O)c1C(c1ccccc1[N+](=O)[O-])C(C#N)C#N (stereo not given)	3.5	22.3*	13.8	13.6	41.9*	5.6	2.3	37.6*
COCCCNc1c2c3c(cccc3[nH]c1=O)C(=O)c1ccccc1-2	172.0*	135.0*	-5.6	125.7*	109.0*	+	151.3*	177.7*	HTRA1 conf=119.7*;BSA probe FL=+;TCR-CD3 inh conf=185.1*
COC(=O)[C@]12C[C@H](CC(=O)N3CCC(c4ccccc4)CC3)C(=O)N(Cc3ccc(Cl)cc3Cl)C1=C[C@H](C(C)(C)C)O[C@@H]2C	nt	nt	-2.3	nt	1.6	-1.0	nt	nt
CN(C)c1ccc(N/C=C/C(=O)c2ccccc2)cc1	8.4	17.3*	0.8	54.4*	45.5*	22.1*	-3.0	-14.6	HTRA1 conf=4.9
